Laboratory results reported in ChEMBL document CHEMBL1142938 (J Med Chem, 2007).

Experiments:
Adenosine receptor A1 = biological target: T1, Adenosine receptor A1 (Homo sapiens, UniProt P30542); assay: Displacement of [3H]CCPA from human recombinant adenosine A1 receptor expressed in CHO cells; format: cell-based
T1 sequence (P30542 whole entry): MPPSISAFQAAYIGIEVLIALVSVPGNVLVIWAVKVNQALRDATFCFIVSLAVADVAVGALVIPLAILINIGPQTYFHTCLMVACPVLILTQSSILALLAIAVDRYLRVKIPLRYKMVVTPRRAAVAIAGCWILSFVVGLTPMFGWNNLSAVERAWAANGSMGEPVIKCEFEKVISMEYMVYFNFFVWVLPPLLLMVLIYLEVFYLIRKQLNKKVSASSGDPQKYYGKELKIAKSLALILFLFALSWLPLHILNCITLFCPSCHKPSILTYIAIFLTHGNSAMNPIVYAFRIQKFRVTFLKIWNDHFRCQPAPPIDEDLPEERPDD

Adenosine receptor A2a = Adenosine receptor A2a (Homo sapiens, UniProt P29274); assay: Displacement of [3H]NECA from human recombinant adenosine A2A receptor expressed in CHO cells; format: cell-based
Adenosine receptor A2a, sequence (P29274 whole entry): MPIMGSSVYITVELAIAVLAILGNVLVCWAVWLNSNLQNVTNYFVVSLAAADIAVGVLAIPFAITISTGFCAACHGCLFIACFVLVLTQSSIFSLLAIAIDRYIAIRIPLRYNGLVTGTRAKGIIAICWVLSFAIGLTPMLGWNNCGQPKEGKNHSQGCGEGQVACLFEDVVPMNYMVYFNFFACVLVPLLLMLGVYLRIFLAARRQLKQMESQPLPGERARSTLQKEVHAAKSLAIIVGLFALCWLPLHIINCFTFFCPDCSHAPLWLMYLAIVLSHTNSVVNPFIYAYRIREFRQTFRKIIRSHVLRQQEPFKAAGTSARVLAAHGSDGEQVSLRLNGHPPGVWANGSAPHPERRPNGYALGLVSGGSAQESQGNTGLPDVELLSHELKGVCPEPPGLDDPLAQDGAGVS
Method in brief: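 Competition binding with [3H]NECA at 30 nM on stably transfected CHO cells. Nonspecific binding defined with 1 mM theophylline. Dissociation constants (Ki) obtained by nonlinear curve fitting.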

Adenosine receptor A3 = biological target: T2, Adenosine receptor A3 (Homo sapiens, UniProt P0DMS8); assay: Displacement of [3H]NECA from human recombinant adenosine A3 receptor expressed in CHO cells; format: cell-based
T2 sequence (P0DMS8 whole entry): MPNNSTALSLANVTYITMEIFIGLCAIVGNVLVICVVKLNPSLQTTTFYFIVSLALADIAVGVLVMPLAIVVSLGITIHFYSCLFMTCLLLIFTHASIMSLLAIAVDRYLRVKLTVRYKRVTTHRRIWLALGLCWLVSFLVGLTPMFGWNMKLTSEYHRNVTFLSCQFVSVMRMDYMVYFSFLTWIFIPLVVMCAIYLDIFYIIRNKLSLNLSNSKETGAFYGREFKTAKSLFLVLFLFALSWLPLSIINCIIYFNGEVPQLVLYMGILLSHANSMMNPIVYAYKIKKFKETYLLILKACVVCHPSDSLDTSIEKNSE
Method in brief: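 [3H]NECA used at 10 nM as radioligand in competition experiments, stably transfected CHO cells. Nonspecific binding defined with 1 mM theophylline. Ki from nonlinear curve fitting.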

[1] = biological target: Adenosine receptors; A1 & A3 (Homo sapiens) (UniProt P30542+P0DMS8); assay: Selectivity for human adenosine A3 receptor over human adenosine A1 receptor; format: protein assay
[2] = biological target: Adenosine receptors; A2a & A3 (Homo sapiens) (UniProt P0DMS8+P29274); assay: Selectivity for human adenosine A3 receptor over human adenosine A2A receptor; format: protein assay
[3] = biological target: T3, Adenosine receptor A3 (Homo sapiens) (UniProt P0DMS8); assay: Activity at human adenosine A3 receptor assessed as inhibition of forskolin-stimulated cAMP production in CHO cells; format: functional, cell-based; parameters: concentration or dose not given beside the values
T3 sequence (whole entry): T2 sequence (P0DMS8 whole entry)

Row | SMILES | Ki (Adenosine receptor A1) | Ki (Adenosine receptor A2a) | Ki (Adenosine receptor A3) | Ratio Ki [1] | Ratio Ki [2] | Activity [3]
1 | CCNC(=O)[C@H]1O[C@@H](n2cnc3c(N)nc(C#Cc4ccccc4)nc32)[C@H](O)[C@@H]1O |  |  |  | 90 | 100 | 
2 | CCCCCc1ccc(C#Cc2nc(NOC)c3ncn([C@@H]4O[C@H](C(=O)NC)[C@@H](O)[C@H]4O)c3n2)cc1 | 48100 nM | 31700 nM | 55 nM | 874 | 576 | 
3 | CONc1nc(C#Cc2ccc(CC#N)cc2)nc2c1ncn2[C@@H]1O[C@H](CO)[C@@H](O)[C@H]1O | 766 nM | 3080 nM | 3.7 nM | 207 | 832 | 
4 | CONc1nc(C#Cc2cccnc2)nc2c1ncn2[C@@H]1O[C@H](CO)[C@@H](O)[C@H]1O | 255 nM | 12500 nM | 7.9 nM | 32 | 1600 | 
5 | CCNC(=O)[C@H]1O[C@@H](n2cnc3c(NOC)nc(C#Cc4ccc(C(C)=O)cc4)nc32)[C@H](O)[C@@H]1O | 1230 nM | 4210 nM | 4 nM | 307 | 1100 | 
6 | CCCCCc1ccc(C#Cc2nc(NOC)c3ncn([C@@H]4O[C@H](CO)[C@@H](O)[C@H]4O)c3n2)cc1 | 730 nM | 6520 nM | 39 nM | 19 | 167 | 
7 | C#Cc1nc(NOC)c2ncn([C@@H]3O[C@H](CO)[C@@H](O)[C@H]3O)c2n1 | 25 nM | 3140 nM | 23 nM | 1 | 136 | 
8 | CONc1nc(C#Cc2ccc(C(N)=O)cc2)nc2c1ncn2[C@@H]1O[C@H](CO)[C@@H](O)[C@H]1O | 901 nM | 3130 nM | 5.2 nM | 173 | 602 | 
9 | CCNC(=O)[C@H]1O[C@@H](n2cnc3c(NOC)nc(C#Cc4ccc(C)cc4)nc32)[C@H](O)[C@@H]1O | 1420 nM | 4600 nM | 6.8 nM | 209 | 676 | 
10 | CONc1nc(C#Cc2ccc(C)cc2)nc2c1ncn2[C@@H]1O[C@H](CO)[C@@H](O)[C@H]1O | 1380 nM | 35100 nM | 5.9 nM | 234 | 6000 | 
11 | Nc1nc(C#Cc2ccccc2)nc2c1ncn2[C@@H]1O[C@H](CO)[C@@H](O)[C@H]1O |  |  |  | 24 | 23 | 
12 | CONc1nc(C#Cc2ccc(OC)cc2)nc2c1ncn2[C@@H]1O[C@H](CO)[C@@H](O)[C@H]1O | 1870 nM | 1780 nM | 4.3 nM | 435 | 414 | 
13 | CONc1nc(C#C[Si](C)(C)C)nc2c1ncn2[C@@H]1O[C@H](CO)[C@@H](O)[C@H]1O | 22 nM | 5740 nM | 13 nM | 1.7 | 441 | 
14 | CCCCCc1ccc(C#Cc2nc(NOC)c3ncn([C@@H]4O[C@H](C(=O)NCC)[C@@H](O)[C@H]4O)c3n2)cc1 | 4090 nM | 27100 nM | 68 nM | 60 | 399 | 
15 | CONc1nc(C#CCCCC#N)nc2c1ncn2[C@@H]1O[C@H](CO)[C@@H](O)[C@H]1O | 282 nM | 1820 nM | 4.1 nM | 69 | 444 | 
16 | CONc1nc(C#Cc2ccc(F)cc2)nc2c1ncn2[C@@H]1O[C@H](CO)[C@@H](O)[C@H]1O | 2790 nM | 3960 nM | 4.4 nM | 634 | 900 | 
17 | CONc1nc(C#Cc2ccccc2)nc2c1ncn2[C@@H]1O[C@@H](CO)[C@@H](O)[C@H]1O | 1210 nM | 4290 nM | 3.8 nM | 318 | 1100 | 81%
18 | CONc1nc(I)nc2c1ncn2[C@@H]1O[C@H](CO)[C@@H](O)[C@H]1O | 58 nM | 12400 nM | 7.4 nM | 8 | 1700 | 
19 | CONc1nc(C#CCC(C)O)nc2c1ncn2[C@@H]1O[C@H](CO)[C@@H](O)[C@H]1O (some centres not stated) | 95 nM | 758 nM | 5.4 nM | 18 | 140 | 
20 | CONc1nc(C#Cc2cccc(C(F)(F)F)c2)nc2c1ncn2[C@@H]1O[C@H](CO)[C@@H](O)[C@H]1O | 2450 nM | 8270 nM | 23 nM | 106 | 360 | 
21 | CONc1nc(C#Cc2ccncc2)nc2c1ncn2[C@@H]1O[C@H](CO)[C@@H](O)[C@H]1O | 1190 nM | 6310 nM | 6 nM | 198 | 1100 | 

The remaining lines, values ahead:

Row | Ki (Adenosine receptor A1) | Ki (Adenosine receptor A2a) | Ki (Adenosine receptor A3) | Ratio Ki [1] | Ratio Ki [2] | Activity [3] | SMILES
22 | 53 nM | 5290 nM | 2.8 nM | 19 | 1900 |  | CCNC(=O)[C@H]1O[C@@H](n2cnc3c(NOC)nc(I)nc32)[C@H](O)[C@@H]1O
23 |  | 14700 nM | 3.3 nM | 3600 | 4500 |  | CNC(=O)[C@H]1O[C@@H](n2cnc3c(NOC)nc(C#Cc4ccc(C)cc4)nc32)[C@H](O)[C@@H]1O
24 | 153 nM | 12100 nM | 1.7 nM | 90 | 7100 |  | CNC(=O)[C@H]1O[C@@H](n2cnc3c(NOC)nc(I)nc32)[C@H](O)[C@@H]1O
25 | 1280 nM | 2680 nM | 3 nM | 427 | 893 | 81% | CONc1nc(C#Cc2ccc(C(C)=O)cc2)nc2c1ncn2[C@@H]1O[C@H](CO)[C@@H](O)[C@H]1O
26 | 97 nM | 267 nM | 2.8 nM | 35 | 95 |  | CCCCC#Cc1nc(NOC)c2ncn([C@@H]3O[C@H](CO)[C@@H](O)[C@H]3O)c2n1
27 | 1880 nM | 6290 nM | 3.2 nM | 587 | 2000 |  | CCNC(=O)[C@H]1O[C@@H](n2cnc3c(NOC)nc(C#Cc4ccc(F)cc4)nc32)[C@H](O)[C@@H]1O
28 | 437 nM | 2960 nM | 2.3 nM | 190 | 1300 | 94% | CONc1nc(C#Cc2ccccn2)nc2c1ncn2[C@@H]1O[C@H](CO)[C@@H](O)[C@H]1O
29 | 3000 nM | 18700 nM | 1.9 nM | 1600 | 9800 |  | CNC(=O)[C@H]1O[C@@H](n2cnc3c(NOC)nc(C#Cc4ccc(F)cc4)nc32)[C@H](O)[C@@H]1O
30 | 175 nM | 6460 nM | 1.6 nM | 109 | 4000 |  | CCNC(=O)[C@H]1O[C@@H](n2cnc3c(NOC)nc(C#Cc4ccccn4)nc32)[C@H](O)[C@@H]1O
31 | 3990 nM | 18000 nM | 1.1 nM | 3600 | 16400 | 34% | CNC(=O)[C@H]1O[C@@H](n2cnc3c(NOC)nc(C#Cc4ccccn4)nc32)[C@H](O)[C@@H]1O
32 | 53800 nM | 10400 nM | 2.5 nM | 21500 | 4200 | 41% | CNC(=O)[C@H]1O[C@@H](n2cnc3c(NOC)nc(C#Cc4ccc(C(C)=O)cc4)nc32)[C@H](O)[C@@H]1O
33 | 1880 nM |  | 3.5 nM |  |  | 35% | CCNC(=O)[C@H]1O[C@@H](n2cnc3c(NOC)nc(C#Cc4ccccc4)nc32)[C@H](O)[C@@H]1O
34 | 9140 nM | 16300 nM | 1.9 nM | 4800 | 8600 | 38% | CNC(=O)[C@H]1O[C@@H](n2cnc3c(NOC)nc(C#Cc4ccccc4)nc32)[C@H](O)[C@@H]1O
